According to ChEMBL document CHEMBL5058577, “EUbOPEN Chemogenomics Library 2 (Multiplex)” (2022):

Tested on: HEK-293T
Test: Multiplex assay against HEK293T
Format: toxicity, cell-based
Details: human
Method in brief: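 Live cells carried four stains from seeding: Hoechst33342, BioTracker Green Microtubule Cytoskeleton Dye, MitoTracker Red and Annexin V Alexa Fluor 680. They were imaged on a CQ1 microscope at 37°C and 5% CO2 after compound addition. Using CellPathfinder machine-learning gating, cells were split into Hoechst high-intensity objects or normal cells, normal cells into healthy, pyknosed or fragmented nuclei, and pyknosed cells into mitotic or apoptotic; tubulin, mitochondrial-mass and membrane-permeability phenotypes are per cents of healthy-nucleus cells.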

[1] = 12 h, 1 µM, compound concentration 1 uM, replicate 1
[2] = 12 h, 1 µM, compound concentration 1 uM, replicate 2
[3] = 12 h, 10 µM, compound concentration 10 uM, replicate 1
[4] = 12 h, 10 µM, compound concentration 10 uM, replicate 2
[5] = 24 h, 1 µM, compound concentration 1 uM, replicate 1
[6] = 24 h, 1 µM, compound concentration 1 uM, replicate 2
[7] = 24 h, 10 µM, compound concentration 10 uM, replicate 1
[8] = 24 h, 10 µM, compound concentration 10 uM, replicate 2
[9] = 48 h, 1 µM, compound concentration 1 uM, replicate 1
[10] = 48 h, 1 µM, compound concentration 1 uM, replicate 2
[11] = 48 h, 10 µM, compound concentration 10 uM, replicate 1
[12] = 48 h, 10 µM, compound concentration 10 uM, replicate 2

CCNC1(C(N)=O)CCN(c2ncnc3c2nc(-c2ccccc2Cl)n3-c2ccc(Cl)cc2)CC1 [OTENABANT]
Population Apoptotic (%) [1]: 51%
Population Fragmented Nuclei (%) [1]: 8%
Population Healthy Nuclei (%) [1]: 80%
Population Hoechst High Intensity Objects (%) [1]: 10%
Population Membrane Permeable-Phenotype (%) [1]: 0%
Population Mitochondria Different-Phenotype (%) [1]: 48%
Population Mitotic Cells (%) [1]: 48%
Population Normal (%) [1]: 89%
Population Pyknosed Nuclei (%) [1]: 10%
Population Tubulin-Different-Phenotype (%) [1]: 52%
Total Cell Count [1]: 401
Population Apoptotic (%) [2]: 58%
Population Healthy Nuclei (%) [2]: 76%
Population Hoechst High Intensity Objects (%) [2]: 6%
Population Mitochondria Different-Phenotype (%) [2]: 66%
Population Mitotic Cells (%) [2]: 41%
Population Normal (%) [2]: 93%
Population Pyknosed Nuclei (%) [2]: 15%
Population Tubulin-Different-Phenotype (%) [2]: 44%
Total Cell Count [2]: 333
Population Apoptotic (%) [3]: 46%
Population Fragmented Nuclei (%) [3]: 3%
Population Healthy Nuclei (%) [3]: 74%
Population Hoechst High Intensity Objects (%) [3]: 16%
Population Membrane Permeable-Phenotype (%) [3]: 0%
Population Mitochondria Different-Phenotype (%) [3]: 82%
Population Mitotic Cells (%) [3]: 53%
Population Normal (%) [3]: 83%
Population Pyknosed Nuclei (%) [3]: 22%
Population Tubulin-Different-Phenotype (%) [3]: 50%
Total Cell Count [3]: 381
Population Apoptotic (%) [4]: 63%
Population Fragmented Nuclei (%) [4]: 4%
Population Healthy Nuclei (%) [4]: 67%
Population Hoechst High Intensity Objects (%) [4]: 9%
Population Mitochondria Different-Phenotype (%) [4]: 96%
Population Mitotic Cells (%) [4]: 36%
Population Normal (%) [4]: 90%
Population Pyknosed Nuclei (%) [4]: 27%
Population Tubulin-Different-Phenotype (%) [4]: 43%
Total Cell Count [4]: 251
Population Apoptotic (%) [5]: 49%
Population Fragmented Nuclei (%) [5]: 8%
Population Healthy Nuclei (%) [5]: 80%
Population Hoechst High Intensity Objects (%) [5]: 5%
Population Membrane Permeable-Phenotype (%) [5]: 0%
Population Mitochondria Different-Phenotype (%) [5]: 43%
Population Mitotic Cells (%) [5]: 50%
Population Normal (%) [5]: 94%
Population Pyknosed Nuclei (%) [5]: 11%
Population Tubulin-Different-Phenotype (%) [5]: 44%
Total Cell Count [5]: 474
Population Apoptotic (%) [6]: 40%
Population Fragmented Nuclei (%) [6]: 12%
Population Healthy Nuclei (%) [6]: 75%
Population Mitochondria Different-Phenotype (%) [6]: 47%
Population Mitotic Cells (%) [6]: 59%
Population Tubulin-Different-Phenotype (%) [6]: 41%
Total Cell Count [6]: 442
Population Apoptotic (%) [7]: 40%
Population Fragmented Nuclei (%) [7]: 8%
Population Healthy Nuclei (%) [7]: 71%
Population Hoechst High Intensity Objects (%) [7]: 17%
Population Membrane Permeable-Phenotype (%) [7]: 1%
Population Mitochondria Different-Phenotype (%) [7]: 79%
Population Mitotic Cells (%) [7]: 59%
Population Normal (%) [7]: 82%
Population Pyknosed Nuclei (%) [7]: 19%
Population Tubulin-Different-Phenotype (%) [7]: 56%
Total Cell Count [7]: 452
Population Apoptotic (%) [8]: 64%
Population Fragmented Nuclei (%) [8]: 6%
Population Healthy Nuclei (%) [8]: 77%
Population Hoechst High Intensity Objects (%) [8]: 13%
Population Membrane Permeable-Phenotype (%) [8]: 0%
Population Mitochondria Different-Phenotype (%) [8]: 95%
Population Mitotic Cells (%) [8]: 35%
Population Normal (%) [8]: 86%
Population Pyknosed Nuclei (%) [8]: 15%
Population Tubulin-Different-Phenotype (%) [8]: 53%
Total Cell Count [8]: 283
Population Apoptotic (%) [9]: 34%
Population Fragmented Nuclei (%) [9]: 12%
Population Healthy Nuclei (%) [9]: 78%
Population Hoechst High Intensity Objects (%) [9]: 4%
Population Membrane Permeable-Phenotype (%) [9]: 1%
Population Mitochondria Different-Phenotype (%) [9]: 29%
Population Mitotic Cells (%) [9]: 65%
Population Normal (%) [9]: 95%
Population Pyknosed Nuclei (%) [9]: 9%
Population Tubulin-Different-Phenotype (%) [9]: 30%
Total Cell Count [9]: 766
Population Apoptotic (%) [10]: 32%
Population Fragmented Nuclei (%) [10]: 8%
Population Healthy Nuclei (%) [10]: 82%
Population Membrane Permeable-Phenotype (%) [10]: 0%
Population Mitochondria Different-Phenotype (%) [10]: 30%
Population Mitotic Cells (%) [10]: 68%
Population Pyknosed Nuclei (%) [10]: 8%
Total Cell Count [10]: 604
Population Apoptotic (%) [11]: 52%
Population Fragmented Nuclei (%) [11]: 13%
Population Healthy Nuclei (%) [11]: 71%
Population Hoechst High Intensity Objects (%) [11]: 16%
Population Membrane Permeable-Phenotype (%) [11]: 2%
Population Mitochondria Different-Phenotype (%) [11]: 78%
Population Mitotic Cells (%) [11]: 47%
Population Normal (%) [11]: 83%
Population Pyknosed Nuclei (%) [11]: 15%
Population Tubulin-Different-Phenotype (%) [11]: 66%
Total Cell Count [11]: 560
Population Apoptotic (%) [12]: 70%
Population Fragmented Nuclei (%) [12]: 10%
Population Healthy Nuclei (%) [12]: 77%
Population Hoechst High Intensity Objects (%) [12]: 14%
Population Membrane Permeable-Phenotype (%) [12]: 0%
Population Mitochondria Different-Phenotype (%) [12]: 89%
Population Mitotic Cells (%) [12]: 29%
Population Normal (%) [12]: 85%
Population Pyknosed Nuclei (%) [12]: 12%
Population Tubulin-Different-Phenotype (%) [12]: 57%
Total Cell Count [12]: 325
